Screening data deposited in PubChem by several laboratories.
Ecoli rRNA inh – reduced GFP signal of wild-type E. coli, primary screen, bacterial rRNA inhibitor project, GFP/RFP fluorescence, OD600, single point. E. coli WT GFP vs humanized-ribosome RFP mutants, 24 h; stronger effect = lower value; DMSO median 0, no signal -100. GFP signal change (wild-type ribosome), % (no concentration beside the values). actives 1.6% (n = 350,000). AID 720706, 2013;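 active = significant combined selectivity score with lowered wild-type GFP, culture density cut under 30%, mutant RFP and density less affected; inactive = any of these conditions unmet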
PglD inh – C. jejuni PglD acetyltransferase inhibitors, primary screen, biochemical, DTNB colorimetric, single point | purified PglD enzyme, DTNB colorimetric CoA detection | UDP-N-acetylbacillosamine N-acetyltransferase PglD (Campylobacter jejuni) | actives 0.098% (n = 360,000) | AID 602405, 2012 | inhibition, % at 12.5 µM; in the data active = inhibition above about 16%, passing the limit was not always enough
Yeast superoxide – reduction of superoxide in aged yeast, primary screen, HTS. superoxide response (% of plate mean), % at 10 µM. S. cerevisiae aged cells, superoxide DHE fluorescence; stronger effect = lower value. AID 2690, 2010. actives 0.18% (n = 330,000);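 active = superoxide response under a set limit, about three screen SD below normal, cut at about 65% in these data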;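 also: yeast aged for seven days with compound at 30 °C before DHE staining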
Mot1-301 SUMO – yeast Mot1-301 growth rescue at high temperature, primary screen, SUMOylation pathway inhibitor project, S. cerevisiae, ATP luminescence, 38.5C; S. cerevisiae Mot1-301 growth rescue; percent above DMSO median, 100 means doubled; growth rescue, % at 18.8 µM; actives 1% (n = 320,000);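 active = every valid replicate shows activation above 250% relative to neutral control wells; inactive = the rest, any valid replicate at or below 250%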
Cneo AK release – Cryptococcus neoformans cell lysis inducers, primary screen, AK release luminescence, single concentration; C. neoformans lysis, adenylate kinase release luminescence, 4 h; normalised: neutral wells 0, clomiphene wells 100; lysis activity, % at 15 µM; actives 0.2% (n = 360,000);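 active = mean lysis activity across replicates of at least 80%, whatever share of replicates individually reach that level; inactive = mean lysis activity below 80%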
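Test system: log-phase Cryptococcus neoformans yeast cells; Quantity: yeast cell density of 5 × 10^6 cells/mL; Buffer or medium: YPD; Doses: single compound concentration per well; Timing: 4 h at 37 °C static, read 1 h later; Measured by: AK luminescence; Read-out basis: lysis from increased AK signal; Control set: Clomiphene as positive control.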
Superoxide pick – superoxide lowering in aged yeast cells, confirmation, cherry picked compounds; shares compounds with Yeast superoxide; S. cerevisiae aging, superoxide DHE fluorescence; stronger effect = lower value; superoxide response (% of plate), % at 10 µM; actives 1% (n = 850); AID 434994, 2010;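 active = superoxide signal below 65% of the plate average of sample wells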;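 also: cells aged with compound for 7 days at 30 degrees C before staining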
DHE counter – DHE quenching or ROS scavenging interference in aged yeast, artefact control for yeast caloric restriction mimetic project, S. cerevisiae BY4741, flow cytometry. shares compounds with Yeast superoxide. DHE fluorescence; stronger effect = lower value. fluorescence response, % at 10 µM. 850 tested, under 10 active. AID 435000, 2010;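 active = fluorescence response below 15%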;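 also: lower means stronger quenching of DHE signal or ROS scavenging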
Each line names hits and unclear results; the compound was inactive in the other large screens (follow-up assays come after a bar, where shown). The list is not random: actives were taken first. Their share in the collection is about 2.2%.

C/C(CCC12CC3CC(CC(C3)C1)C2)=N\NC(N)=S	Yeast superoxide 64 (no result: Ecoli rRNA inh) | Superoxide pick inactive | DHE counter inactive
CCN(CC)S(=O)(=O)c1cc(NC(=O)CN2CCN(c3ccccn3)CC2)ccc1C	none | Superoxide pick inactive | DHE counter inactive
O=C(COC(=O)CSc1ccc([N+](=O)[O-])cc1)NCC1CCCO1 (stereo not given)	none
COc1ccc(-c2c(-c3cc(OC)cc(OC)c3)n(C)c3ccc(-c4ccc(SC)cc4)cc23)cc1	Yeast superoxide 65.4 | Superoxide pick inactive | DHE counter inactive
CC(=O)N(C)C[C@@H]1Oc2ccc(N(C)C)cc2C(=O)N(C)C[C@@H]1C	none (no result: PglD inh, Yeast superoxide, Mot1-301 SUMO, Cneo AK release)
COc1ccc(NC(=O)CCn2c(=S)[nH]c3ccccc3c2=O)cc1	Yeast superoxide 65.3 | Superoxide pick inactive | DHE counter inactive
COc1ccc(/C=N/NC(=O)c2cccnc2)cc1	Yeast superoxide 54.3 | Superoxide pick inactive | DHE counter inactive
O=C(Cn1nc(Br)nc1Br)c1ccccc1	Yeast superoxide 56.5 | Superoxide pick inactive | DHE counter inactive
NS(=O)(=O)c1ccc(S(=O)(=O)c2ccccc2)nc1	Yeast superoxide 64 (no result: Ecoli rRNA inh) | Superoxide pick inactive | DHE counter inactive
CC(C)CCN1C(=O)c2ccccc2C1c1nnnn1Cc1ccccc1 (stereo not given)	none (no result: PglD inh, Yeast superoxide, Mot1-301 SUMO, Cneo AK release)
O=C(Nc1ccc(F)cc1)N1C[C@@H]2[C@H](c3ccccc31)[C@@H](CO)N2C(=O)c1ccc(F)cc1	none (no result: Yeast superoxide, Mot1-301 SUMO)
NC(=NC(=O)c1cccc(C(F)(F)F)c1)c1ccc(C(F)(F)F)cn1	none
COc1cccc(S(=O)(=O)N2C[C@@H](O)COC[C@H]3O[C@@H](CC(=O)N4CCN(C)CC4)CC[C@@H]32)c1	none (no result: Yeast superoxide, Mot1-301 SUMO)
COC(=O)[C@@]1(Sc2ccc(C)cc2)CC(=O)N[C@@H]1c1ccccc1	none (no result: PglD inh, Yeast superoxide, Mot1-301 SUMO, Cneo AK release)
CCCNC(=O)[C@@H]1CCCN1C(=O)C1CCN(S(=O)(=O)c2ccc(C)cc2)CC1	Yeast superoxide 64.3 | Superoxide pick inactive | DHE counter inactive
Cc1cc(NC(=O)CNCC(c2ccccc2)N(C)C)c([N+](=O)[O-])cc1C (stereo not given)	Yeast superoxide 42.9 | Superoxide pick inactive | DHE counter inactive
Cc1cc(NC(=O)CSc2nnc3c(C)cc4c(C)ccc(C)c4n23)no1	none (no result: Ecoli rRNA inh)
CN(C)S(=O)(=O)c1ccc(NC(=O)CN2CCN(c3ccccn3)CC2)cc1	none | Superoxide pick inactive | DHE counter inactive
CC(=O)Nc1ccc2c(c1)C(=O)c1ccccc1C2=O	none (no result: Ecoli rRNA inh)
NC(=NC(=O)c1ccc(OC(F)(F)F)cc1)c1ccc(C(F)(F)F)cn1	Yeast superoxide 62 (no result: PglD inh, Cneo AK release) | Superoxide pick inactive | DHE counter inactive
Cc1cc(NS(=O)(=O)c2ccccc2)cc(Cl)c1O	none (no result: Ecoli rRNA inh) | Superoxide pick inactive | DHE counter inactive
O=C1C(c2ccccc2)=[N+]([O-])c2ccccc21	Yeast superoxide 57.4 | Superoxide pick inactive | DHE counter inactive
CC(=O)O[C@H]1C[C@@H]2CC[C@@H]3[C@H](CC[C@@]4(C)[C@H]3C[C@H]([N+]3(C)CCCCC3)[C@@H]4OC(C)=O)[C@@]2(C)C[C@@H]1N1CCCCC1	none (no result: Ecoli rRNA inh, PglD inh, Cneo AK release) | Superoxide pick inactive | DHE counter inactive
COc1cc2[nH]c(=O)n(CCCCCC(=O)N3CCN(c4ccccc4)CC3)c(=O)c2cc1OC	Yeast superoxide 64 (no result: Ecoli rRNA inh) | Superoxide pick inactive | DHE counter inactive
Cc1cc2ccccn2c1C(=O)c1ccc(Cl)cc1	none (no result: Ecoli rRNA inh)
c1cc2c(cc1CN1CCN(C3CCCCCC3)CC1)OCO2	Yeast superoxide 44 | Superoxide pick inactive | DHE counter inactive
C[C@@H]1CN([C@H](C)CO)C(=O)c2cc(NS(=O)(=O)c3cccs3)ccc2O[C@H]1CN(C)C(=O)Nc1ccc2c(c1)OCO2	none (no result: Yeast superoxide, Mot1-301 SUMO)
CC1(C)Cc2ccccc2C2=NNC(=O)C2=N1	Yeast superoxide 56 | Superoxide pick inactive | DHE counter inactive
